Screening results deposited in PubChem BioAssay by several laboratories.
Kir21 block: Kir2.1 (mouse) channel inhibition. P35561. HEK293-Kir2.1, FluxOR thallium flux fluorescence; active compounds read low. B-score at 10 µM. 0.85% of 310,000 active. AID 1672;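 active means fluorescence ratio B-score at or below minus 3 SD of library scores, with starting-brightness B-score within 2 SD, cut at about -4.2 in these data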;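 further: channel flux triggered by added potassium and thallium sulfate stimulus; B-score of peak minus minimum fluorescence over baseline after thallium stimulus; more negative B-score means stronger Kir2.1 block with less thallium influx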
Target sequence (P35561 whole entry, looked up): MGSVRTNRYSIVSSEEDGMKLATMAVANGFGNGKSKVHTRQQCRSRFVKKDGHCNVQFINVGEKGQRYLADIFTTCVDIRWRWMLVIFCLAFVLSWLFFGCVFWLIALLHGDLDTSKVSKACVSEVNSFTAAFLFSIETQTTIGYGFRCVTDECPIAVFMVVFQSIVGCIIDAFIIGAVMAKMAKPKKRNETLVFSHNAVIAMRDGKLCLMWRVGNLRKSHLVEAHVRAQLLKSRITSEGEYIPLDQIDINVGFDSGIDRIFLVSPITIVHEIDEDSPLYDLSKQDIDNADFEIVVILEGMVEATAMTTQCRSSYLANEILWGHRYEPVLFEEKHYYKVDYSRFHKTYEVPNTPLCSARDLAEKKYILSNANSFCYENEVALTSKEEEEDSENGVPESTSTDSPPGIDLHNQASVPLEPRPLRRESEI
ANO1 block: mouse TMEM16A channel inhibition, primary screen; Q8BHY3; HEK293 TMEM16A/YFP iodide influx fluorescence, ionomycin; normalized B-score (activity score, 25-100; higher = stronger inhibition) at 10 µM; 1.2% of 310,000 active; AID 588511;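 active means ratio plate-corrected score three or more library SD toward inhibition, starting fluorescence score within five deviations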;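 further: score derived from kinetic fluorescence span divided by baseline fluorescence per well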
DNA FID counter: displaces DNA intercalator in HCV helicase counter-screen | DNA fluorescent intercalator displacement, fluorescence | 0.17% of 290,000 active | AID 1845 | inhibition, % at 7.9 µM; in the data active means inhibition above about 37%;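 further: 0% = vehicle and 100% = reference compound; higher means more ethidium bromide displaced from hairpin DNA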
SR-BI DiI-HDL act: enhances SR-BI lipid uptake from DiI-HDL. 0.096% of 320,000 active. activation, % at 12.5 µM. CHO ldlA[mSR-BI] cells, DiI-HDL uptake fluorescence, 3 h; 100 = double the neutral-control signal;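 active means mean replicate activation of at least 60% and every replicate at or above 60%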;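 further: 0% = median plate neutral-control signal and 100% = twice that signal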
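Assay system: CHO ldlA[mSR-BI] cells, LDL receptor-null, SR-BI overexpressing; medium: Ham's F12 with 0.5% BSA, HEPES 25 mM, pH 7.4; also added: DiI-HDL 10 µg/mL; timing: 3 h uptake period with compound, 37 °C; signal: DiI fluorescence, bottom read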
TMEM16A act: activates or potentiates the mouse TMEM16A chloride channel. HEK293 TMEM16A/YFP-H148Q/I152L, iodide quench fluorescence; active compounds read low. B-score at 10 µM. 0.3% of 340,000 active. AID 623877;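 active means fluorescence-ratio B-score plate-corrected deviation score at least 3 library SD below zero, with starting fluorescence score within 5 deviations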;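 further: channel opened by trigger with iodide after compound preincubation; score built on the fluorescence ratio of max minus min over baseline; more negative score means more quench and so TMEM16A activation or potentiation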
SR-BI DiI inh: blocks mouse SR-BI lipid uptake from DiI-HDL | ldlA[mSR-BI] CHO cells, DiI-HDL uptake fluorescence, 3 h | 0.96% of 320,000 active | inhibition, % at 12.5 µM | Q61009;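 active means mean replicate inhibition of at least 70% and a set share of replicates each scoring 70 or more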;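 further: 0% = median of neutral control wells and 100% = median of positive control wells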
An asterisk follows results filed as active; i = inactive; nt = not tested or not shown. This is a sample that favours compounds with a hit; in the whole collection about 3% have one here.

SMILES	Kir21 block	ANO1 block	DNA FID counter	SR-BI DiI-HDL act	TMEM16A act	SR-BI DiI inh
CCOc1ccc(C(=O)Nc2cccc(C(=O)O)c2)cc1Cl	-0.04	i	-6	6	i	-6
CC(OC(=O)CNC(=O)c1ccc(Cl)c(Cl)c1)C(=O)N1CCOCC1 (configuration not stated)	1.8	i	nt	17	i	-17
COc1ccc(Nc2c3c(nc4ccccc24)CCC3)c(OC)c1	-0.34	i	-2	-13	i	13
CC(Sc1nc(-c2ccccc2)cc(C(F)(F)F)n1)C(=O)NCCN1CCOCC1 (configuration not stated)	0.01	i	6	-73	i	73*
COc1ccc(N(C(=O)CNC(=O)c2ccco2)C(C(=O)NC2CCCC2)c2ccco2)cc1 (configuration not stated)	1.5	i	-34	12	i	-12
CS(=O)(=O)N(CC(=O)N1CCc2ccccc2C1)c1cccc(F)c1	-4.2*	i	-11	10	i	-10
Cc1ccc(C(=O)NNC(=O)C2CCN(S(=O)(=O)c3ccc(C)cc3)CC2)cc1	0.08	i	-20	-21	i	21
CCCc1nc(NCC2CCCO2)c2nnn(Cc3ccccc3)c2n1 (configuration not stated)	2.2	i	-21	9	-4.9*	-9
O=S(=O)(Nc1nc2ccccc2nc1N1CCc2ccccc2C1)c1ccc(Br)cc1	nt	i	-1	13	i	-13
O=C(NNC(=O)c1cccc2ccccc12)c1ccc(Br)cc1	nt	nt	nt	-29	i	29
CCc1ccc2c(c1)[C@]1(C(=O)N2)[C@@H]2C(=O)N(Cc3ccccc3)C(=O)[C@@H]2[C@@H]2CCCN21	0.07	i	-32	33	i	-33
O=c1oc2ccccc2c(Nc2ccccc2O)c1[N+](=O)[O-]	-0.42	i	6	-4	i	4
Cc1nc(C)c(-c2nnc(-c3ccc(C(C)(C)C)cc3)o2)cc1C(=O)NN	0.15	i	-16	-81	i	81*
C#CCOCCOCCOCCNc1nc(N2CCN(C(=O)CCCCCCCCCCNC(=O)[C@H](CCCCN)n3cc(C)nn3)CC2)nc(N2CCN(C(=O)CCCCCCCCCCNC(=O)[C@H](CCCN=C(N)N)n3cc(C[C@@H](C)CC)nn3)CC2)n1	nt	100*	nt	nt	nt	nt
C=C(C)CCC(C)N1CCC(n2nccc2NC(=O)CCCc2ccccc2)CC1 (configuration not stated)	-1.9	i	17	12	i	-12
O=S(=O)(Cc1ccccc1)N1CCN(c2ncccn2)CC1	-0.05	i	-10	13	i	-13
CCCCNc1c(-c2ccc(-c3ccc(OC)cc3)c(OC)c2)nc2ccccn12	nt	nt	nt	-87	i	87*
COc1cc(/C=C/C(=O)N2CCN(CC(O)COc3ccccc3)CC2)cc(OC)c1OC (configuration not stated)	0.27	i	-15	-79	i	79*
Oc1c(Br)cc(Br)cc1/C=N/NC(=S)N[C@H]1CC2C=CC1C2 (some centres not stated)	-1.2	i	-19	-78	i	78*
CC(=O)c1c(C)[nH]c(C(=O)N2c3ccccc3CC2C)c1C (configuration not stated)	-1.8	i	-15	-72	i	72*
COc1ccc(NC(=O)c2cccc(S(=O)(=O)N3CCCC3)c2)cc1OC	nt	nt	nt	-69	i	69
CCOc1ccc(CCNC(=O)CCC(=O)N2CCOc3ccc(C)cc32)cc1OCC	0.85	i	-49	-48	-14*	48
Cc1ccc(S(=O)(=O)N(CC(=O)N2CCC(C)CC2)c2cccc(C)c2)cc1	-1.6	25*	-37	3	i	-3
CCOC(=O)C(=O)Nc1ccc(S(=O)(=O)Nc2nccs2)cc1	2.3	i	-3	16	i	-16
Cc1ccc(-n2cc(CNCCc3ncc(C)[nH]3)c(-c3ccc(F)cc3)n2)cc1	-4.1	i	2	8	i	-8
CN(C)CCCN(C(=O)c1ccc2c(c1)CCCC2)c1nc2ccc(Cl)cc2s1	-4.3*	i	7	-29	i	29
[O-][n+]1onc2c1CCc1c-2nc(-c2ccccc2)n1OCc1ccccc1	0	i	-4	-80	i	80*
COc1cc(OC)cc(-c2c(-c3ccsc3)c3cc(Br)ccc3n2C)c1	nt	nt	nt	-6	i	6
O=C(CCNC(=O)C1CCN(S(=O)(=O)c2ccccc2)CC1)NCCc1cccc(F)c1	0.03	i	-42	-16	i	16
